One series concerns CCRF-CEM. Kind of series: Anti-HIV activity against HIV-I RFII strain in CEM cell line. The conditions noted are these: Homo sapiens. The series is classed as functional, cell-based. Summed up: (§1)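 CEM-SS cells in RPMI 1640 with 10% heat-inactivated FCS, infected at ~0.12 TCID50/cell for 4 h at 37 °C, washed, and seeded at 10^4 cells/mL. Drug dilutions from DMSO went up to 100 µg/mL, in triplicate on infected wells and duplicate on uninfected wells. MTT viability was measured after 6 days.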

The subject of series [1] is Nucleic Acid. Kind of series: Inhibitory activity against DNA polymerase alpha; IA=inactive. The series is classed as nucleic-acid assay. Summed up: (§2)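 Polymerase α or β (0.5 unit) in Tris·HCl with 5 mM KCl, 10 mM MgCl2, 1.5 mM DTT, BSA, and 12% glycerol. Template was 41 µM activated calf thymus DNA, with 80 µM each dATP, dCTP, dGTP and ATP, plus [3H]TTP. Compound was added in DMSO, duplicate wells, 37 °C. Incorporation was counted by scintillation. IC50 came from 10-point half-log dose–response curves.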

Series [2] has as its target Nucleic Acid. Kind of series: Inhibitory activity against DNA polymerase beta. The series is classed as nucleic-acid assay. Summed up:
as §2

In series [3] the test system is MT2. Kind of series: Anti-HIV activity against HIV-I A17 strain in MT2 cell line. The series is classed as functional, cell-based. The conditions noted are these: Homo sapiens. Summed up:
(§3)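 MT-2 cells in RPMI 1640 with 10% heat-inactivated FCS and 25 mM HEPES, infected at MOI ~0.03 TCID50/cell for 4 h at 37 °C, then washed. Seeded at 10^4 cells/mL. Compounds were diluted from DMSO to a top concentration of 100 µg/mL (≤0.25% DMSO), in triplicate with infected cells and duplicate with uninfected cells. MTT viability was read at day 7. EC50 protects against virus-induced killing; IC50 is cytotoxicity.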

Series [4] concerns MT2. Kind of series: (§4) Anti-HIV activity against HIV-I G910-6 strain in MT2 cell line. The conditions noted are these: Homo sapiens. Format: functional, cell-based. The gist of the method:
as §3

For series [5], the system named is MT2. Kind of series: (§5) Anti-HIV activity against HIV-I H112-2 strain in MT2 cell line. Format: functional, cell-based. Particulars: Homo sapiens; call rule not given here. The gist of the method:
as §3

Series [6] relates to MT2. Kind of series: Anti-HIV activity against HIV-I IIIB strain in MT2 cell line. Format: functional, cell-based. Particulars: Homo sapiens. The gist of the method:
as §3

Series [7] has as its target DNA-directed RNA polymerase subunit beta (Escherichia coli K-12, UniProt P0A8V2). Kind of series: Inhibitory activity against RNA polymerase; IA=inactive. Summed up: (§6)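 RNA polymerase (0.5 unit) in Tris·HCl with 150 mM KCl, 10 mM MgCl2, 0.1 mM DTT, and BSA. Template was 41 µM native calf thymus DNA, with 80 µM each ATP, CTP and GTP, plus [3H]UTP. Compounds in DMSO were prescreened at 200 µg/mL. […] Percent inhibition = (1 − test/DMSO control) × 100.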

For series [8], the target named is DNA-directed RNA polymerase subunit beta (Escherichia coli K-12) (UniProt P0A8V2). Kind of series: Percent inhibition against RNA polymerase at dose 200 ug/mL. The gist of the method:
as §6

The test system of series [9] is Avian myeloblastosis virus. Kind of series: Inhibitory activity against Avian Myeloblastosis Virus Reverse Transcriptase (AMV RT); IA=inactive. The series is classed as functional.
In series [10] the test system is Avian myeloblastosis virus. Kind of series: Percent inhibition against Avian Myeloblastosis Virus Reverse Transcriptase (AMV RT) at dose 200 ug/mL. Format: functional.
Series [11] can be described thus: Therapeutic index is the ratio between IC50/EC50 of HIV-I RFII strain in CEM cell line. Format: cell-based, CCRF-CEM. The conditions noted are these: human, CEM cells infected with HIV-1 RFII strain; read-out: TI. The gist of the method: as §1
Series [12] in a line: Therapeutic index is the ratio between IC50/EC50 of HIV-I A17 strain in MT2 cell line. Format: cell-based. Particulars: human, MT2 cells infected with HIV-1 A17 strain; read-out: TI. The gist of the method:
as §3

The nature of series [13]: Therapeutic index is the ratio between IC50/EC50 of HIV-I G910-6 strain in MT2 cell line. Format: cell-based. Particulars: human, MT2 cells infected with HIV-1 G910-6 strain; read-out: TI. Summed up: as §3
Series [14] is described as follows: Therapeutic index is the ratio between IC50/EC50 of HIV-I H112-2 strain in MT2 cell line. Format: cell-based. The conditions noted are these: human, MT2 cells infected with HIV-1 H112-2 strain; read-out: TI. The gist of the method:
as §3

Series [15] can be described thus: Therapeutic index is the ratio between IC50/EC50 of HIV-I IIIB strain in MT2 cell line. The series is classed as cell-based. The conditions noted are these: human, MT2 cells infected with HIV-1 IIIB strain; read-out: TI. The gist of the method:
as §3

For series [16], the system named is Avian myeloblastosis virus. Kind of series: Inhibitory activity against Avian Myeloblastosis Virus Reverse Transcriptase (AMV RT); inactive. The series is classed as functional.
Series [17] relates to MT2. Described as §4. Format: functional. Particulars: Homo sapiens. Summed up: as §3
For series [18], the system named is MT2. The series is described as §5. Particulars: Homo sapiens. The series is classed as functional. The gist of the method: as §3

Sequence of DNA-directed RNA polymerase subunit beta (Escherichia coli K-12) (P0A8V2 whole entry, looked up): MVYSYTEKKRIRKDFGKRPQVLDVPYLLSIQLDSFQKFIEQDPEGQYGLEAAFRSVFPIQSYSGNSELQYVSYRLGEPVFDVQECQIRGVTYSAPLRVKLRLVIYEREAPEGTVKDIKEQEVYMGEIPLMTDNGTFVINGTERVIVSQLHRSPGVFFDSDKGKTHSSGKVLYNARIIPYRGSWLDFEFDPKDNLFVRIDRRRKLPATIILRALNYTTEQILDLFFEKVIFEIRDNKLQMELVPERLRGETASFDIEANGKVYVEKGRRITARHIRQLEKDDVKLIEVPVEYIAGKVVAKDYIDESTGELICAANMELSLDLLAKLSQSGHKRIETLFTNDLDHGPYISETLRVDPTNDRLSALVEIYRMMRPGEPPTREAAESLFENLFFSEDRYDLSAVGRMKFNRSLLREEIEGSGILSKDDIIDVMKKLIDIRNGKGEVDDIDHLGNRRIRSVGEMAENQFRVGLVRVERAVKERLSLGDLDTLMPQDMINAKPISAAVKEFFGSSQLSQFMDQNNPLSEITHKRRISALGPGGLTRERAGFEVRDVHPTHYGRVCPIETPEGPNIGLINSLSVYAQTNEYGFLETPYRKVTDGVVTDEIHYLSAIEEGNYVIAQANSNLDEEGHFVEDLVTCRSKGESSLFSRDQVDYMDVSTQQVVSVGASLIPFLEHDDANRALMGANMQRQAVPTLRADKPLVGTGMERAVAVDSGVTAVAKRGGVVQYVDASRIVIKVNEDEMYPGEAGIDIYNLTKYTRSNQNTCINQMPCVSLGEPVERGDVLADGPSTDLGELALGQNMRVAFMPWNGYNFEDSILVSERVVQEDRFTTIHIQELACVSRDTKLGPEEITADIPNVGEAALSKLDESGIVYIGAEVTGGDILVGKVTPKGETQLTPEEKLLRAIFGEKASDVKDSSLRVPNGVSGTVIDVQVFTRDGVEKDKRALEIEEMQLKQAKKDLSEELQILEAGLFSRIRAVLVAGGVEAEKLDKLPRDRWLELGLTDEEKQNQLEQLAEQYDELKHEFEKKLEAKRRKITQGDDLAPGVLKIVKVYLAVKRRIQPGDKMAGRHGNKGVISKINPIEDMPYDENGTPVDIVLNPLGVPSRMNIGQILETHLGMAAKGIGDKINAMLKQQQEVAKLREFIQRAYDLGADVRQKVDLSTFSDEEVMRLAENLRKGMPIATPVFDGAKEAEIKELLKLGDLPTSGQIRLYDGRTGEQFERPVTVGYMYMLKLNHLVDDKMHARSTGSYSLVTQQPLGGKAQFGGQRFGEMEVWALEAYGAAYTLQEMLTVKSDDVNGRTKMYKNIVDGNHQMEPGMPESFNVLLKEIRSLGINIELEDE
Sequence of DNA-directed RNA polymerase subunit beta (P0A8V2 whole entry): as the sequence (P0A8V2 whole entry, looked up) above

Take `CCCc1cc(=O)oc2c3c(c4c(c12)OC(C)(C)C=C4)O[C@@H](C)C(C)[C@@H]3O` (mixture of isomers): the EC50 with CCRF-CEM worked out at 486 nM; in the series with MT2 [3], 297 nM; in the series with MT2 [4] it was 108 nM; in the series with MT2 [5], 135 nM; in the series on MT2 [6], 108 nM. Moreover, the IC50 entry is “Not Active” in the series on Nucleic Acid [1], 279000 nM against Nucleic Acid [2], “Not Active” in series [7] and “Not Active” in [9]. Moreover, the inhibition in [8] is 27.8%. Also, the inhibition at 200 µg/mL in series [10] came out at 13.3%.
Turning to `Nc1ccn([C@H]2CC[C@@H](CO)O2)c(=O)n1` [ZALCITABINE], the selectivity ratio in [11] was determined as 250; in [12], 408; in series [13], 213; in [14], 166; in series [15], 93. The EC50 in the series on CCRF-CEM was 189 nM; in the series on MT2 [3] it was 331 nM; with MT2 [4] it was 994 nM; with MT2 [5], 1560 nM; in the series with MT2 [6], 900 nM.
Turning to `CCCc1cc(=O)oc2c3c(c4c(c12)OC(C)(C)C=C4)O[C@H](C)[C@@H](C)[C@@H]3O` [CALANOLIDE A], the EC50 in the series with CCRF-CEM amounted to 267 nM; with MT2 [3] it was 427 nM; with MT2 [4], 27 nM; with MT2 [5] it was 107 nM; in the series with MT2 [6], 53 nM. Besides, the IC50 entry with Nucleic Acid [1] was “Not Active”; against Nucleic Acid [2] it was 205000 nM; in series [7] it was “Not Active”; in [16], “Not Active”. The compound also gave an inhibition in series [8] of 16%. The compound also yielded an inhibition at 200 µg/mL in series [10] of 20.6%.
In the case of `CCCc1cc(=O)oc2c3c(c4c(c12)OC(C)(C)C=C4)O[C@@H](C)[C@H](C)[C@@H]3O` [COSTATOLIDE], the IC50 result in the series with Nucleic Acid [1] was “Not Active”; against Nucleic Acid [2], 214000 nM; in [7], “Not Active”; in series [9], “Not Active”. Also, the figures for the IC25 in the series with MT2 [17] and in the series with MT2 [18] were 3970 nM and 4050 nM, respectively. The same compound displayed an inhibition in series [8] of 12.1%. Moreover, 200 µg/mL produced 16.8% inhibition in [10].
For the compound `Cc1cn([C@H]2C[C@H](N=[N+]=[N-])[C@@H](CO)O2)c(=O)[nH]c1=O` [ZIDOVUDINE], the selectivity ratio in series [11] is 13100; in [12], 5960; in [14], 3240; in series [15] it was 1780. The EC50 in the series on CCRF-CEM was 23 nM; in the series with MT2 [3], 14 nM; in the series with MT2 [5] it was 37 nM; with MT2 [6] it was 29 nM.

Broadly, the EC50 is the concentration needed to bring the measured effect to its halfway point. The IC50 is the concentration that gives 50% inhibition. High values mean weaker potency, low ones greater potency. The term inhibition denotes the change of the read-out against control, counted positive when it falls. By IC25 is commonly meant the concentration needed for an effect of 25%.

Values taken from ChEMBL document CHEMBL1129527, “Synthesis, chromatographic resolution, and anti-human immunodeficiency virus activity of (+/-)-calanolide A and its enantiomers” (J Med Chem, 1996).
